Measurements as given in ChEMBL document CHEMBL4689842, “EUbOPEN Chemogenomics Library wave 1” (2021).

System: Fibroblast
Test: Multiplex assay against human fibroblast
Format: toxicity, cell-based
Procedure, shortened: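 Live cells were stained at seeding with Hoechst33342, BioTracker Green Microtubule Cytoskeleton Dye, MitoTracker Red and Annexin V Alexa Fluor 680. Following compound addition, they were imaged on a CQ1 microscope at 37°C and 5% CO2 and gated by CellPathfinder machine learning into Hoechst high-intensity objects or normal cells, with normal cells split into healthy, pyknosed or fragmented nuclei and pyknosed cells into mitotic or apoptotic. Tubulin, mitochondrial-mass and membrane-permeability phenotypes are per cents of healthy-nucleus cells.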

[1] = 12 h, 1 µM, compound concentration 1 uM, replicate 1
[2] = 12 h, 1 µM, compound concentration 1 uM, replicate 2
[3] = 12 h, 10 µM, compound concentration 10 uM, replicate 1
[4] = 12 h, 10 µM, compound concentration 10 uM, replicate 2
[5] = 24 h, 1 µM, compound concentration 1 uM, replicate 1
[6] = 24 h, 1 µM, compound concentration 1 uM, replicate 2
[7] = 24 h, 10 µM, compound concentration 10 uM, replicate 1
[8] = 24 h, 10 µM, compound concentration 10 uM, replicate 2
[9] = 48 h, 1 µM, compound concentration 1 uM, replicate 1
[10] = 48 h, 1 µM, compound concentration 1 uM, replicate 2
[11] = 48 h, 10 µM, compound concentration 10 uM, replicate 1
[12] = 48 h, 10 µM, compound concentration 10 uM, replicate 2

Structure (SMILES): CNc1cc(Oc2cc(C(=O)Nc3cc(N4CCN(C)CC4)cc(C(F)(F)F)c3)ccc2C)ncn1
- Population Apoptotic (%) [1]: 61%
- Population Fragmented Nuclei (%) [1]: 31%
- Population Healthy Nuclei (%) [1]: 39%
- Population Hoechst High Intensity Objects (%) [1]: 9%
- Population Membrane Permeable-Phenotype (%) [1]: 25%
- Population Mitochondria Different-Phenotype (%) [1]: 17%
- Population Mitotic Cells (%) [1]: 38%
- Population Normal (%) [1]: 90%
- Population Pyknosed Nuclei (%) [1]: 29%
- Population Tubulin-Different-Phenotype (%) [1]: 53%
- Total Cell Count [1]: 147
- Population Apoptotic (%) [2]: 54%
- Population Fragmented Nuclei (%) [2]: 10%
- Population Healthy Nuclei (%) [2]: 73%
- Population Hoechst High Intensity Objects (%) [2]: 2%
- Population Membrane Permeable-Phenotype (%) [2]: 10%
- Population Mitochondria Different-Phenotype (%) [2]: 60%
- Population Mitotic Cells (%) [2]: 45%
- Population Normal (%) [2]: 97%
- Population Pyknosed Nuclei (%) [2]: 16%
- Population Tubulin-Different-Phenotype (%) [2]: 52%
- Total Cell Count [2]: 56
- Population Apoptotic (%) [3]: 54%
- Population Fragmented Nuclei (%) [3]: 27%
- Population Healthy Nuclei (%) [3]: 26%
- Population Hoechst High Intensity Objects (%) [3]: 18%
- Population Membrane Permeable-Phenotype (%) [3]: 37%
- Population Mitochondria Different-Phenotype (%) [3]: 45%
- Population Mitotic Cells (%) [3]: 45%
- Population Normal (%) [3]: 81%
- Population Pyknosed Nuclei (%) [3]: 46%
- Population Tubulin-Different-Phenotype (%) [3]: 65%
- Total Cell Count [3]: 186
- Population Apoptotic (%) [4]: 73%
- Population Fragmented Nuclei (%) [4]: 24%
- Population Healthy Nuclei (%) [4]: 13%
- Population Hoechst High Intensity Objects (%) [4]: 33%
- Population Membrane Permeable-Phenotype (%) [4]: 58%
- Population Mitochondria Different-Phenotype (%) [4]: 66%
- Population Mitotic Cells (%) [4]: 26%
- Population Normal (%) [4]: 66%
- Population Pyknosed Nuclei (%) [4]: 61%
- Population Tubulin-Different-Phenotype (%) [4]: 66%
- Total Cell Count [4]: 70
- Population Apoptotic (%) [5]: 61%
- Population Fragmented Nuclei (%) [5]: 30%
- Population Healthy Nuclei (%) [5]: 38%
- Population Hoechst High Intensity Objects (%) [5]: 11%
- Population Membrane Permeable-Phenotype (%) [5]: 16%
- Population Mitochondria Different-Phenotype (%) [5]: 10%
- Population Mitotic Cells (%) [5]: 38%
- Population Normal (%) [5]: 88%
- Population Pyknosed Nuclei (%) [5]: 30%
- Population Tubulin-Different-Phenotype (%) [5]: 71%
- Total Cell Count [5]: 163
- Population Apoptotic (%) [6]: 50%
- Population Fragmented Nuclei (%) [6]: 16%
- Population Healthy Nuclei (%) [6]: 63%
- Population Hoechst High Intensity Objects (%) [6]: 6%
- Population Membrane Permeable-Phenotype (%) [6]: 13%
- Population Mitochondria Different-Phenotype (%) [6]: 68%
- Population Mitotic Cells (%) [6]: 50%
- Population Normal (%) [6]: 93%
- Population Pyknosed Nuclei (%) [6]: 19%
- Population Tubulin-Different-Phenotype (%) [6]: 51%
- Total Cell Count [6]: 58
- Population Apoptotic (%) [7]: 80%
- Population Fragmented Nuclei (%) [7]: 34%
- Population Healthy Nuclei (%) [7]: 19%
- Population Hoechst High Intensity Objects (%) [7]: 18%
- Population Membrane Permeable-Phenotype (%) [7]: 15%
- Population Mitochondria Different-Phenotype (%) [7]: 57%
- Population Mitotic Cells (%) [7]: 19%
- Population Normal (%) [7]: 81%
- Population Pyknosed Nuclei (%) [7]: 45%
- Population Tubulin-Different-Phenotype (%) [7]: 76%
- Total Cell Count [7]: 163
- Population Apoptotic (%) [8]: 76%
- Population Fragmented Nuclei (%) [8]: 16%
- Population Healthy Nuclei (%) [8]: 23%
- Population Hoechst High Intensity Objects (%) [8]: 48%
- Population Membrane Permeable-Phenotype (%) [8]: 80%
- Population Mitochondria Different-Phenotype (%) [8]: 80%
- Population Mitotic Cells (%) [8]: 23%
- Population Normal (%) [8]: 51%
- Population Pyknosed Nuclei (%) [8]: 60%
- Population Tubulin-Different-Phenotype (%) [8]: 80%
- Total Cell Count [8]: 76
- Population Apoptotic (%) [9]: 84%
- Population Fragmented Nuclei (%) [9]: 37%
- Population Healthy Nuclei (%) [9]: 43%
- Population Hoechst High Intensity Objects (%) [9]: 15%
- Population Membrane Permeable-Phenotype (%) [9]: 12%
- Population Mitochondria Different-Phenotype (%) [9]: 10%
- Population Mitotic Cells (%) [9]: 16%
- Population Normal (%) [9]: 84%
- Population Pyknosed Nuclei (%) [9]: 19%
- Population Tubulin-Different-Phenotype (%) [9]: 65%
- Total Cell Count [9]: 150
- Population Apoptotic (%) [10]: 60%
- Population Fragmented Nuclei (%) [10]: 43%
- Population Healthy Nuclei (%) [10]: 52%
- Population Hoechst High Intensity Objects (%) [10]: 23%
- Population Mitochondria Different-Phenotype (%) [10]: 3%
- Population Mitotic Cells (%) [10]: 40%
- Population Normal (%) [10]: 76%
- Population Pyknosed Nuclei (%) [10]: 4%
- Population Tubulin-Different-Phenotype (%) [10]: 49%
- Total Cell Count [10]: 158
- Population Apoptotic (%) [11]: 75%
- Population Fragmented Nuclei (%) [11]: 59%
- Population Healthy Nuclei (%) [11]: 10%
- Population Hoechst High Intensity Objects (%) [11]: 30%
- Population Membrane Permeable-Phenotype (%) [11]: 36%
- Population Mitochondria Different-Phenotype (%) [11]: 54%
- Population Mitotic Cells (%) [11]: 24%
- Population Normal (%) [11]: 69%
- Population Pyknosed Nuclei (%) [11]: 30%
- Population Tubulin-Different-Phenotype (%) [11]: 72%
- Total Cell Count [11]: 155
- Population Apoptotic (%) [12]: 100%
- Population Fragmented Nuclei (%) [12]: 84%
- Population Healthy Nuclei (%) [12]: 11%
- Population Hoechst High Intensity Objects (%) [12]: 34%
- Population Membrane Permeable-Phenotype (%) [12]: 20%
- Population Mitochondria Different-Phenotype (%) [12]: 80%
- Population Mitotic Cells (%) [12]: 0%
- Population Normal (%) [12]: 65%
- Population Pyknosed Nuclei (%) [12]: 4%
- Population Tubulin-Different-Phenotype (%) [12]: 80%
- Total Cell Count [12]: 67
